From publication PMC3428514 (Molecular cell, 2012)
Peptide text beside a SMILES is read from it.

Tests used:
[1] = target: caspase-8 (Homo sapiens, UniProt Q14790); test: caspase-8 dimerization by Superdex 200 gel filtration; assay type: biochemical; details: 10 μM, 15 minutes at 30°C
Procedure, shortened: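 Recombinant caspase-8 (100 nM) incubated 15 min at 30°C with test compound at 10 μM, DMSO, or 10 μM Ac-VAD-CHO, then run on Superdex 200 gel filtration. Collected fractions analysed by SDS-PAGE with Coomassie Blue staining, and caspase activity measured in each fraction.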

[2] = test system: Cdc25B; details: read-out: IC50, Cdc25B; ref Vogt et al., 2003; cited from earlier work
[3] = test system: X-IAP; details: read-out: IC50, X-IAP; ref Glover et al., 2003; cited from earlier work

caspase-8, sequence (Q14790 217-479, species assumed): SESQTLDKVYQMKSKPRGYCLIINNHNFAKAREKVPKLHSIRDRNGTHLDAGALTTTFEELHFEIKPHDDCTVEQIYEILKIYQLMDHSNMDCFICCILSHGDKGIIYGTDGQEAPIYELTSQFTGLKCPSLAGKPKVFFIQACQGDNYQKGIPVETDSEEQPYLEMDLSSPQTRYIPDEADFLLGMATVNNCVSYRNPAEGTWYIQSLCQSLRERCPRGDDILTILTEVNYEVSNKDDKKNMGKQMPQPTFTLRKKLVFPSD

| effect on caspase-8 dimerization [1] | Compound | IC50 [2] | IC50 [3] |
| --- | --- | --- | --- |
| shift to the dimeric species | CC(=O)N[C@H](C(=O)N[C@@H](C)C(=O)N[C@H](C=O)CC(=O)O)C(C)C [Ac-VAD-CHO] (Ac-Val-Ala-Asp-aldehyde) | – | – |
| – | CSC(=S)NN=C(c1ccccn1)c1ccccn1.[Cu][Br] [Comp-C] | > 10 µM | > 10 µM |
